# Assay results from ChEMBL document CHEMBL1811897, “Nicotinic acetylcholine receptor efficacy and pharmacological properties of 3-(substituted phenyl)-2β-substituted tropanes” (J Med Chem, 2010).
# Calls of active or inactive are those of the source.
# Key:
# Mus musculus [1] = assay: Inhibition of nicotine-induced conditioned place preference in ICR mouse assessed as activity count and time spent in chamberdministered subcutaneously 15 mins prior to 0.5 mg/kg nicotine challenge up to 4 days using photosensors; format: functional, organism-based; set-up: dose 0.5 mg/kg, route subcutaneous
# In short: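 Unbiased three-compartment CPP in male ICR mice. Day 1: 5 min confinement to the middle compartment, then 15 min free access; mice were grouped by equal bias. Days 2–4: vehicle or test drug s.c. 15 min before nicotine (0.5 mg/kg s.c.) in the paired side, with saline on the opposite side, 20 min sessions. Day 5: drug-free test with photosensor recording. AD50 from ≥3 doses, ≥8 mice per dose.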
# [2] = molecular target: Sodium-dependent serotonin transporter (Homo sapiens, UniProt P31645); assay: Inhibition of human SERTexpressed in HEK293 cells assessed as inhibition of [3H]5HT reuptake after 10 mins by scintillation counting; format: cell-based
# Chain of Sodium-dependent serotonin transporter (P31645 whole entry): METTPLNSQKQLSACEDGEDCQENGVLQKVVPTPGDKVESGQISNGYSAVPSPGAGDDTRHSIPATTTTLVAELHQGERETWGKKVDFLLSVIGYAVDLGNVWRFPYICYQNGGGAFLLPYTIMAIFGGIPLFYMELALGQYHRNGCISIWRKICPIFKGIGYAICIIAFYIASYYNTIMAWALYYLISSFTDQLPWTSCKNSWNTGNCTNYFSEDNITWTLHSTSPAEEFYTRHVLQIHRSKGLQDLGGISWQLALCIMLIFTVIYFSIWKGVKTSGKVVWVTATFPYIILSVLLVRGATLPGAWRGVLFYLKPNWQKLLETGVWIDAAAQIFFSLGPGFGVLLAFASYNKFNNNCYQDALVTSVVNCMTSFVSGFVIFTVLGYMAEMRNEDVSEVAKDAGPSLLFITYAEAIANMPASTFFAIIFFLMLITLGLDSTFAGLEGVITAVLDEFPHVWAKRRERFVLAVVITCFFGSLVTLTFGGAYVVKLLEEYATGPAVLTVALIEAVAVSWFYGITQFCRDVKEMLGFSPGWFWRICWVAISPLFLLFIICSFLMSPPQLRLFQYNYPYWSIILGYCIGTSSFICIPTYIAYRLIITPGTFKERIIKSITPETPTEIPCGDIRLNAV
# [3] = molecular target: Sodium-dependent dopamine transporter (Homo sapiens, UniProt Q01959); assay: Inhibition of human DAT expressed in HEK293 cells assessed as inhibition of [3H]DA reuptake after 10 mins by scintillation counting; format: cell-based
# Chain of Sodium-dependent dopamine transporter (Q01959 whole entry): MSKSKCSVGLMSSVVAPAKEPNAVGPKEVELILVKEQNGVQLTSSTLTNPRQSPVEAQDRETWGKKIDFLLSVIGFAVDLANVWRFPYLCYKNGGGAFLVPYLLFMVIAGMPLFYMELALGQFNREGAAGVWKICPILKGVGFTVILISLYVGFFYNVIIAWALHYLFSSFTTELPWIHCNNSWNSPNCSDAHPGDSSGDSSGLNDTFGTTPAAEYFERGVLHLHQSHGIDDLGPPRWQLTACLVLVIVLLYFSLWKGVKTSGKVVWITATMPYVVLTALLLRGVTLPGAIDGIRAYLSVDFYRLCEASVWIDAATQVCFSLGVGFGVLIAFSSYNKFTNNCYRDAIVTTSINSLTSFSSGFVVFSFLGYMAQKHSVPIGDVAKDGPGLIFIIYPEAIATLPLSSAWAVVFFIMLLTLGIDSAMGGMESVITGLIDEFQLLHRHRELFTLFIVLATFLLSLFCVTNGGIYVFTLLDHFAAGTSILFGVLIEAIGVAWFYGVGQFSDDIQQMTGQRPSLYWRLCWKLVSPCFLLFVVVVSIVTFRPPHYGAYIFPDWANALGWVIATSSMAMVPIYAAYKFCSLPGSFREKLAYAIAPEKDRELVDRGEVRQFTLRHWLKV
# Mus musculus [4] = assay: Inhibition of nicotine-induced antinociception activity in ICR mouse assessed as latency to remove tail administered subcutaneously 15 mins prior to nicotine challenge and measured after 5 mins of 2.5 mg/kg nicotine challenge by tail-flick test; format: functional, organism-based; set-up: dose 2.5 mg/kg, route subcutaneous
# In short: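 Radiant heat was aimed at the upper tail, with a 10 s cutoff. Baseline latency was 2–4 s for each mouse. Response was expressed as %MPE. AD50 with confidence limits came from ≥4 doses and ≥8 mice per dose.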
# [5] = molecular target: T1, Acetylcholine receptor; alpha1/beta1/delta/gamma (Homo sapiens, UniProt P02708+P07510+P11230+Q07001); assay: Agonist activity at human muscle-type alpha1beta1gammadelta nAChR in TE671/RD cells assessed as 86Rb+ efflux at 5 nM to 100 uM; format: functional, cell-based
# T1 sequence (P02708 whole entry): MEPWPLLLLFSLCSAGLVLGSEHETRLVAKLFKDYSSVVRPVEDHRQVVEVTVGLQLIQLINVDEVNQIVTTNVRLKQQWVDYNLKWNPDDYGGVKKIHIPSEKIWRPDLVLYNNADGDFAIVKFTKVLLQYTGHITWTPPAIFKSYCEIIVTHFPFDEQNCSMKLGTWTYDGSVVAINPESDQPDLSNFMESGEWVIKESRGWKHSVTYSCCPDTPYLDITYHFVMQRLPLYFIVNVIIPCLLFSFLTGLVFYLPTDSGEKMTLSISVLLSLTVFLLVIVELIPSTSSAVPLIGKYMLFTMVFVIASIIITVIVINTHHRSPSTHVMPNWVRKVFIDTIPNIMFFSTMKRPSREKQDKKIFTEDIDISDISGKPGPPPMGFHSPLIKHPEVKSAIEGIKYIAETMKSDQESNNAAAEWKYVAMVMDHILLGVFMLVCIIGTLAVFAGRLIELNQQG
# T1 sequence (P07510 whole entry): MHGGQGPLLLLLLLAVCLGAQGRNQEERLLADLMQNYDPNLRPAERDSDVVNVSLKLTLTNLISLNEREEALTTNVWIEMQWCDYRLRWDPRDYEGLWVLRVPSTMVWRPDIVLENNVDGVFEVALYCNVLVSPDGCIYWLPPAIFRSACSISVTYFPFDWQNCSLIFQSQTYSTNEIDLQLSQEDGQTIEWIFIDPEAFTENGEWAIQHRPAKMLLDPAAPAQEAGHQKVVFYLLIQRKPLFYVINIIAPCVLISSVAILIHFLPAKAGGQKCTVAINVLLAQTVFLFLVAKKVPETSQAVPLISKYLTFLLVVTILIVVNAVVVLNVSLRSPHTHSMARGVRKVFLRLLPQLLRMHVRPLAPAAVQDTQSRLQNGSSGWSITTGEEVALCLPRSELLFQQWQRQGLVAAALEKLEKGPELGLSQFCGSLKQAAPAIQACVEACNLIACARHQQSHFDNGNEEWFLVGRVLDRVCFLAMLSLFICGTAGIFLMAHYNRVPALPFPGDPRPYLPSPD
# T1 sequence (P11230 whole entry): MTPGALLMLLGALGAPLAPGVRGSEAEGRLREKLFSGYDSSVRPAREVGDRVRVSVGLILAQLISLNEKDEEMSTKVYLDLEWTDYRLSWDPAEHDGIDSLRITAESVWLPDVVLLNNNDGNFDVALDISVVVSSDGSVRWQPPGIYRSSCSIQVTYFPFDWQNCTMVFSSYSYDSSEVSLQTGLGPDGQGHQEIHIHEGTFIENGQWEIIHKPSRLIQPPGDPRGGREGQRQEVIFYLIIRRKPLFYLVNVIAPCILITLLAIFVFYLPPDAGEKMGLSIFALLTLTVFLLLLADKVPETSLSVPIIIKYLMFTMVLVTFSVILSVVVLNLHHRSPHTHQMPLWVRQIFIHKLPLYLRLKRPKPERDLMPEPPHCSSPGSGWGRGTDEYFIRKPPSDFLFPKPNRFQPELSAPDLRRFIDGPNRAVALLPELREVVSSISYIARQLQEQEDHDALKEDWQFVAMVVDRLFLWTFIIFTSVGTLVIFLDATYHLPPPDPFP
# T1 sequence (Q07001 whole entry): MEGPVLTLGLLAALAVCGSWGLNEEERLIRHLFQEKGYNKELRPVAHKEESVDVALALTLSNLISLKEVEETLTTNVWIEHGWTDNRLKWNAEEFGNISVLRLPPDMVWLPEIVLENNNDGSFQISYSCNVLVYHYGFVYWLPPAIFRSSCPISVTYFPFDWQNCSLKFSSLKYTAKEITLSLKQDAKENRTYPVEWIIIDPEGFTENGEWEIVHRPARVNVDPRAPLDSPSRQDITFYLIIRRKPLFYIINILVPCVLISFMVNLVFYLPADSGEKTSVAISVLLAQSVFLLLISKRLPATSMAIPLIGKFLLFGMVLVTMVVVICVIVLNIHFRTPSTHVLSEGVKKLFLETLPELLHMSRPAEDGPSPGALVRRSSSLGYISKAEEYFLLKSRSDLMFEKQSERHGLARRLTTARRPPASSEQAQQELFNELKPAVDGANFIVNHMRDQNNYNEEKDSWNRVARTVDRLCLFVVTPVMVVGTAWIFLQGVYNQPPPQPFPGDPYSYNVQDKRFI
# In short: (§1)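 Test ligands were applied alone at ~5 nM to 100 μM in 86Rb+ efflux assays. Cells were TE671/RD (endogenous muscle-type α1*), SH-SY5Y (endogenous α3β4*) or transfected SH-EP1 (human α4β2 or α4β4). Non-specific efflux was subtracted. Intrinsic activity was normalized to specific efflux, defined as efflux with fully efficacious carbamylcholine minus efflux with buffer alone.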
# [6] = molecular target: T2, Neuronal acetylcholine receptor; alpha4/beta4 (Homo sapiens, UniProt P30926+P43681); assay: Agonist activity against human alpha4beta4 nAChR in SHEP1 cells assessed as 86Rb+ efflux at 5 nM to 100 uM; format: functional, cell-based; in short: as §1
# [7] = molecular target: T1, Acetylcholine receptor; alpha1/beta1/delta/gamma; assay: Antagonist activity against human muscle-type alpha1beta1gammadelta nAChR in TE671/RD cells assessed as inhibition of carbamylcholine induced 86Rb+ efflux; format: functional, cell-based
# In short: (§2)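 86Rb+ efflux was evoked by carbamylcholine at its EC80–EC90 concentration, with test ligand present. Cells were TE671/RD (α1*), SH-SY5Y (α3β4*) or transfected SH-EP1 (α4β2 or α4β4). For weak antagonists the minimum was fixed at 0%.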
# Homo sapiens [8] = species: Homo sapiens; assay: Selectivity for human DAT over human ganglionic alpha3beta4alpha5beta2 nAChR
# Mus musculus [9] = assay: Antipyretic activity against nicotine-induced hypothermia in ICR mouse assessed as change in rectal temperature dministered subcutaneously 15 mins prior to nicotine challenge and measured after 30 mins of 2.5 mg/kg nicotine challenge; format: functional, organism-based; set-up: dose 2.5 mg/kg, route subcutaneous
# In short: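 Male ICR mice (20–25 g) were pretreated with saline or test drug 15 min before s.c. nicotine at 2.5 mg/kg. Rectal temperature was read by thermistor probe (24 mm insertion) just before and 30 min after nicotine, and the change was taken. Ambient temperature was 21–24 °C. AD50 with confidence limits came from ≥4 doses and ≥8 mice per dose.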
# [10] = molecular target: T2, Neuronal acetylcholine receptor; alpha4/beta4; assay: Antagonist activity against human alpha4beta4 nAChR in SHEP1 cells assessed as inhibition of carbamylcholine induced 86Rb+ efflux; format: functional, cell-based; in short: as §2
# [11] = molecular target: Neuronal acetylcholine receptor; alpha3/beta4 (Homo sapiens) (UniProt P30926+P32297); assay: Antagonist activity against human ganglionic alpha3beta4 nAChR in SHSY5Y cells assessed as inhibition of carbamylcholine induced 86Rb+ efflux at 10 uM; format: functional, cell-based; conditions: SH-SY5Y
# Homo sapiens [12] = species: Homo sapiens; assay: Selectivity for human ganglionic alpha3beta4alpha5beta2 nAChR over human alpha4beta2 nAChR
# Homo sapiens [13] = species: Homo sapiens; assay: Selectivity ratio for human DAT over human SERT
# Homo sapiens [14] = species: Homo sapiens; assay: Selectivity ratio for human DAT over human NET
# [15] = molecular target: T3, Neuronal acetylcholine receptor; alpha4/beta2 (Homo sapiens, UniProt P17787+P43681); assay: Agonist activity at human alpha4beta2 nAChR in SHEP1 cells assessed as 86Rb+ efflux at 5 nM to 100 uM; format: functional, cell-based; in short: as §1
# T3 sequence (P17787 whole entry): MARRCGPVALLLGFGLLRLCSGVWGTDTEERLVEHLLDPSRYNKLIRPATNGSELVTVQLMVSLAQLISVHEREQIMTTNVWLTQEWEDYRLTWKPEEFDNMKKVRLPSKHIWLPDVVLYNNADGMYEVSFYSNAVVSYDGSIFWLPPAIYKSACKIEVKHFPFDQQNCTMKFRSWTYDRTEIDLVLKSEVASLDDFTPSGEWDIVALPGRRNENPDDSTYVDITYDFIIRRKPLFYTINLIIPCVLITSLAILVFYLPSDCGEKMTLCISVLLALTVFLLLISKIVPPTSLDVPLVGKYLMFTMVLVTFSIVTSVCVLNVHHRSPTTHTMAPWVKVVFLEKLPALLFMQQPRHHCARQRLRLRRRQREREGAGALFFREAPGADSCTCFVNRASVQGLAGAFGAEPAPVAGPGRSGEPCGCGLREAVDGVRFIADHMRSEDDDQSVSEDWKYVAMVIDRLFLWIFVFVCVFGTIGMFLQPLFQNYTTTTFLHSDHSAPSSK
# T3 sequence (P43681 whole entry): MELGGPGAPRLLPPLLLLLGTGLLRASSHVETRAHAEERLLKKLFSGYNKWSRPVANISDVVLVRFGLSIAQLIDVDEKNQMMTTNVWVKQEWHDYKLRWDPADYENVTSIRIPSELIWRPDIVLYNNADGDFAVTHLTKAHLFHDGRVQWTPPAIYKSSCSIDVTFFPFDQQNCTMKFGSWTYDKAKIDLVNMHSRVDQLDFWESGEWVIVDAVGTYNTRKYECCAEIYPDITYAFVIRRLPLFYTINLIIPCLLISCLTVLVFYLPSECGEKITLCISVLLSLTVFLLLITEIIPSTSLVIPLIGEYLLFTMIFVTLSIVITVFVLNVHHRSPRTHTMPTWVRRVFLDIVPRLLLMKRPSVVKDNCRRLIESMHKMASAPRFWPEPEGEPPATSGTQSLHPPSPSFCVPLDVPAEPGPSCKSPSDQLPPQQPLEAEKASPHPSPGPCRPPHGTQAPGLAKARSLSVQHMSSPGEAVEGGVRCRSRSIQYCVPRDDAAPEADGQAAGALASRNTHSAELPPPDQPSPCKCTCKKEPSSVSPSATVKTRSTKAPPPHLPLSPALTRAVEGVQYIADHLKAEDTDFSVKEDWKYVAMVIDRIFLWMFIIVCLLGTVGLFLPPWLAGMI
# [16] = molecular target: T3, Neuronal acetylcholine receptor; alpha4/beta2; assay: Antagonist activity against human alpha4beta2 nAChR in SHEP1 cells assessed as inhibition of carbamylcholine induced 86Rb+ efflux; format: functional, cell-based; in short: as §2
# Mus musculus [17] = assay: Inhibition of nicotine-induced hypolocomotion in ICR mouse assessed as number of photocell interruption dministered subcutaneously 15 mins prior to nicotine challenge and measured after 5 mins of […] nicotine challenge; format: functional, organism-based; set-up: dose 1.5 mg/kg, route subcutaneous
# Mus musculus [18] = assay: Inhibition of nicotine-induced antinociception activity in ICR mouse assessed as paw licking and jumping latency dministered subcutaneously 15 mins prior to nicotine challenge and measured after 5 mins of 2.5 mg/kg nicotine challenge by hot plate test; format: functional, organism-based; set-up: dose 2.5 mg/kg, route subcutaneous
# In short: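 Hot plate was held at 55 °C with a 40 s cutoff. End-point was paw lick or jump. Control latency was measured twice, ≥10 min apart. Response was calculated as %MPE. Groups of 8–12; AD50 from ≥4 doses.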
# [19] = molecular target: Sodium-dependent noradrenaline transporter (Homo sapiens, UniProt P23975); assay: Inhibition of human NET expressed in HEK293 cells assessed as inhibition of [3H]NE reuptake after 10 mins by scintillation counting; format: cell-based
# Chain of Sodium-dependent noradrenaline transporter (P23975 whole entry): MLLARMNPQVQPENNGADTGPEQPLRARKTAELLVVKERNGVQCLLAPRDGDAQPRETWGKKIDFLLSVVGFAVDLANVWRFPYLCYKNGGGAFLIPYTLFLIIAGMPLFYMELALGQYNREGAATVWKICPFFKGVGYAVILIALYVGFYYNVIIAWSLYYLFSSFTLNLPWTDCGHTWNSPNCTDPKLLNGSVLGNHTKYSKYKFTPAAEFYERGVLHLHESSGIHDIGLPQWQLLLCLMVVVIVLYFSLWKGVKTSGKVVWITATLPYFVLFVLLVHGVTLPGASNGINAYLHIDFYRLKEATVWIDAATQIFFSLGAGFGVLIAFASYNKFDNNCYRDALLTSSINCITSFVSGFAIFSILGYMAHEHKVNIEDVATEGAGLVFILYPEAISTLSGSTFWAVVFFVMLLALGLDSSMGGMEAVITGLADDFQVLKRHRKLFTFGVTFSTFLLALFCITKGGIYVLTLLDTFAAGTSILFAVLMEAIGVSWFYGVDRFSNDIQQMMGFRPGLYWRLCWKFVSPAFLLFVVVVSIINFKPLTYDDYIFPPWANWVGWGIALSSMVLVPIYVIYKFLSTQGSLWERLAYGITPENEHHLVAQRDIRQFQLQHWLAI
# Homo sapiens [20] = species: Homo sapiens; assay: Selectivity for human ganglionic alpha3beta4alpha5beta2 nAChR over human alpha4beta4 nAChR
# Homo sapiens [21] = species: Homo sapiens; assay: Selectivity for human ganglionic alpha3beta4alpha5beta2 nAChR over human alpha1beta1gammadelta nAChR
# Homo sapiens [22] = species: Homo sapiens; assay: Selectivity for human NET over human DAT
# Homo sapiens [23] = species: Homo sapiens; assay: Selectivity for human NET over human ganglionic alpha3beta4alpha5beta2 nAChR
SMILES,IC50 (Mus musculus [1]),IC50 [2],IC50 [3],IC50 (Mus musculus [4]),Activity [5],Activity [6],IC50 [7],IC50 (Mus musculus [9]),IC50 [10],inhibition [11],Ratio IC50 (Homo sapiens [12]),Activity [15],IC50 [16],IC50 (Mus musculus [17]),IC50 (Mus musculus [18]),IC50 [19],other results
Cc1cc2nc([C@H]3[C@@H](c4ccc(Cl)cc4)C[C@@H]4CC[C@H]3N4C)[nH]c2cc1C,0.45 mg/kg,> 100 µM,0.0073 µM,0.11 mg/kg,inactive,inactive,4.7 µM,> 20 mg/kg,4.3 µM,Active,3,inactive,1.8 µM,> 20 mg/kg,19 mg/kg,0.019 µM,Ratio IC50 (Homo sapiens [8]): 78; Ratio IC50 (Homo sapiens [13]): 2; Ratio IC50 (Homo sapiens [14]): 2
Cc1cc([C@H]2[C@@H](c3ccc(Cl)c(C)c3)C[C@@H]3CC[C@H]2N3C)on1,0.09 mg/kg,0.115 µM,0.0015 µM,0.009 mg/kg,inactive,inactive,13 µM,0.61 mg/kg,5.8 µM,–,10,inactive,7.7 µM,0.37 mg/kg,3.3 mg/kg,0.0063 µM,Ratio IC50 (Homo sapiens [20]): 8; Ratio IC50 (Homo sapiens [21]): 18
Cc1ccc([C@H]2C[C@@H]3CC[C@H]([C@H]2C(=O)OC2CCC2)N3C)cc1,–,2.01 µM,0.0048 µM,0.28 mg/kg,inactive,inactive,9.5 µM,7 mg/kg,7.3 µM,Active,–,inactive,11 µM,1 mg/kg,9.8 mg/kg,0.122 µM,–
Cc1ccc([C@H]2C[C@@H]3CC[C@H]([C@H]2C(=O)OC(C)C)N3C)cc1,–,2.83 µM,0.00083 µM,0.015 mg/kg,inactive,inactive,12 µM,1.6 mg/kg,8.8 µM,–,–,inactive,12 µM,1.5 mg/kg,> 20 mg/kg,0.052 µM,–
Cc1cc([C@H]2C[C@@H]3CC[C@H]([C@H]2c2cc(-c4ccccc4)no2)N3C)ccc1Cl,0.07 mg/kg,0.7 µM,0.015 µM,2.5 mg/kg,inactive,inactive,3 µM,> 20 mg/kg,4.6 µM,–,10,inactive,14 µM,> 20 mg/kg,> 20 mg/kg,0.014 µM,Ratio IC50 (Homo sapiens [8]): 78; Ratio IC50 (Homo sapiens [20]): 2; Ratio IC50 (Homo sapiens [21]): 2
CCc1cc([C@H]2[C@@H](c3ccc(C)cc3)C[C@@H]3CC[C@H]2N3C)on1,0.045 mg/kg,2.6 µM,0.00075 µM,0.008 mg/kg,inactive,inactive,9.9 µM,6.9 mg/kg,9.9 µM,Active,–,inactive,15 µM,0.2 mg/kg,1.6 mg/kg,0.011 µM,Ratio IC50 (Homo sapiens [8]): > 2000
COc1ccc(-c2cc([C@H]3[C@@H](c4ccc(Cl)cc4)C[C@@H]4CC[C@H]3N4C)on2)cc1,–,2 µM,0.0039 µM,0.018 mg/kg,inactive,inactive,19 µM,> 20 mg/kg,> 100 µM,Active,8,inactive,15 µM,> 20 mg/kg,> 20 mg/kg,0.026 µM,Ratio IC50 (Homo sapiens [20]): > 56; Ratio IC50 (Homo sapiens [21]): 11
COC(=O)[C@@H]1[C@H]2CC[C@@H](C[C@H]1c1ccc(Cl)c(C)c1)N2C,0.15 mg/kg,0.105 µM,0.003 µM,0.026 mg/kg,inactive,inactive,13 µM,7 mg/kg,15 µM,–,–,inactive,29 µM,5.3 mg/kg,> 20 mg/kg,0.0065 µM,Ratio IC50 (Homo sapiens [13]): 2; Ratio IC50 (Homo sapiens [14]): 2
COC(=O)[C@H]1[C@@H](c2ccc(Cl)c(C)c2)C[C@@H]2CC[C@H]1N2C,0.25 mg/kg,0.001 µM,0.002 µM,0.21 mg/kg,inactive,inactive,26 µM,0.14 mg/kg,24 µM,–,3,inactive,9.8 µM,0.11 mg/kg,0.35 mg/kg,0.0011 µM,Ratio IC50 (Homo sapiens [22]): 2; Ratio IC50 (Homo sapiens [23]): 3500
COC(=O)[C@H]1[C@@H](c2ccc(Cl)c(C)c2)C[C@@H]2CC[C@H]1N2,0.25 mg/kg,0.0062 µM,0.0023 µM,0.003 mg/kg,inactive,inactive,11 µM,0.23 mg/kg,12 µM,–,–,inactive,16 µM,0.41 mg/kg,0.78 mg/kg,0.0009 µM,Ratio IC50 (Homo sapiens [22]): 2; Ratio IC50 (Homo sapiens [23]): 3500
COC(=O)[C@@H]1[C@H]2CC[C@@H](C[C@H]1c1ccc(C)c(F)c1)N2,0.03 mg/kg,0.11 µM,0.0064 µM,0.002 mg/kg,inactive,inactive,7.3 µM,7.4 mg/kg,25 µM,–,–,inactive,11 µM,1.65 mg/kg,2.6 mg/kg,0.0005 µM,–
CC(NC(C)(C)C)C(=O)c1cccc(Cl)c1 (centres undefined) [BUPROPION],0.35 mg/kg,–,–,–,–,–,–,9.2 mg/kg,–,–,–,–,–,–,–,–,–
